Data on two compounds can be found in ChEMBL document CHEMBL1142613, “Characterization of the major metabolite of sampangine in rats” (J Nat Prod, 2000).

Molecules are shown by their SMILES. ≈ marks a conversion by molar mass, not a printed value. Calls of active or inactive are those of the source. The rule behind the calls is not given here.

In general, MIC refers to the lowest concentration found to suppress growth. Read a high MIC as a less susceptible organism.

In assay [1] the test system is Cryptococcus neoformans. The assay is described as follows: Antifungal activity against Cryptococcus neoformans ATCC 52657 at 100 ug/mL after 48 hrs by bioautography. In kind it is functional. The conditions noted are these: ATCC 52657, 48 h, read-out: IZ. Put shortly: (§1)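 Bioautography at a test concentration of 100 µg/mL; activity recorded as zone of inhibition in mm. Media were yeast nitrogen broth for C. albicans and Mycophil broth for C. neoformans.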

In assay [2] the test system is Candida albicans. In words: Antifungal activity against Candida albicans NIH B311 at 100 ug/mL after 24 hrs by agar well diffusion method. The following applies: read-out: IZ. It is filed as functional. The method in brief: (§2)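 Agar well diffusion at a test concentration of 100 µg/mL; activity read as zone of inhibition diameter in mm. C. albicans was grown in yeast nitrogen broth, C. neoformans in Mycophil broth.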

Assay [3] concerns Cryptococcus neoformans. The assay is described as follows: Antifungal activity against Cryptococcus neoformans ATCC 52657 at 100 ug/mL after 48 hrs by agar well diffusion method. It is filed as functional. The conditions noted are these: ATCC 52657, 48 h, read-out: IZ. Put shortly: as §2
In general terms: A growth-free zone around the sample is the usual read-out of agar diffusion tests.

Assay [4] concerns Candida albicans. The assay is described as follows: Antifungal activity against Candida albicans NIH B311 at 100 ug/mL after 24 hrs by bioautography. In kind it is functional. The following applies: read-out: IZ. Put shortly:
as §1

The subject of assay [5] is Candida albicans. In words: Antifungal activity against Candida albicans NIH B311 after 24 hrs by twofold serial dilution method. In kind it is functional. The method in brief:
(§3)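 Two-fold serial broth macrodilution. C. albicans was grown in yeast nitrogen broth and incubated 24 h; C. neoformans in Mycophil broth, 48 h; both at 37 °C. MIC taken as the lowest concentration visually inhibiting growth. Footnote notes one test sample was run in Eugon by a microplate method.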

Assay [6] deals with Cryptococcus neoformans. The assay is described as follows: Antifungal activity against Cryptococcus neoformans ATCC 52657 after 48 hrs by twofold serial dilution method. It is filed as functional. The conditions noted are these: ATCC 52657, 48 h. The method in brief:
as §3

A further assay has as its system Bacillus subtilis. The assay is described as follows: Antibacterial activity against Bacillus subtilis ATCC 6333. In kind it is functional, organism-based. The method in brief: (§4)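 Colorimetric oxidation-reduction broth assay, with Alamar blue dye added as an indicator of the organism's metabolic activity; result expressed as MIC in µg/mL; streptomycin served as positive control.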

For the next assay, the system named is Pseudomonas aeruginosa. The assay is described as follows: Antibacterial activity against Pseudomonas aeruginosa ATCC 15442. It is filed as functional, organism-based. The method in brief: as §4
The subject of a further assay is Escherichia coli. In words: Antibacterial activity against Escherichia coli ATCC 10536. It is filed as functional, organism-based. The method in brief: as §4
In a further assay the test system is Staphylococcus aureus. The assay is described as follows: Antibacterial activity against Staphylococcus aureus ATCC 6538. In kind it is functional, organism-based. Put shortly:
as §4

In the case of `O=C1c2ccccc2-c2nccc3ccnc1c23` [SAMPANGINE], the zone of inhibition at 100 µg/mL with Cryptococcus neoformans [1] is 35 mm; in the assay on Candida albicans [2], 10 mm; in the assay with Cryptococcus neoformans [3], 35 mm; with Candida albicans [4], 10 mm. The MIC came out at 3.12 µg/mL (≈ 13.4 µM) with Candida albicans [5] and 0.2 µg/mL (≈ 0.861 µM) against Cryptococcus neoformans [6].

For `O=C(O)[C@H]1O[C@@H](Oc2c3c4c(ccnc4c4ccccc24)C=CN3)[C@H](O)[C@@H](O)[C@@H]1O`, the zone of inhibition at 100 µg/mL with Cryptococcus neoformans [1] turned out to be 35 mm; in the assay on Candida albicans [2] it was 6 mm; with Cryptococcus neoformans [3], 26 mm. Besides, the result in the assay on Bacillus subtilis, with Pseudomonas aeruginosa, in the assay on Escherichia coli and in the assay on Staphylococcus aureus was inactive. Further, the MIC in the assay with Candida albicans [5] and against Cryptococcus neoformans [6] was above 25 µg/mL throughout.
